Reference: ChEMBL document CHEMBL3877250, “Design, synthesis, and biological evaluation of (2E)-(2-oxo-1, 2-dihydro-3H-indol-3-ylidene)acetate derivatives as anti-proliferative agents through ROS-induced cell apoptosis” (Eur J Med Chem, 2016)
The source made the active and inactive calls. No cut-off for these calls is given here.

Experiments:
[1] = Cell cycle arrest in human HCT116 cells assessed as G1 phase accumulation at 0.5 uM after 48 hrs by Annexin V-FITC/propidium iodide staining based flow cytometry (reference value: 40.83%); format: functional; conditions: HCT-116
HCT-116 [2] = experiment: Induction of apoptosis in human HCT116 cells assessed as early apoptotic cells at 8 uM after 48 hrs by Annexin V-FITC/propidium iodide staining based flow cytometry (reference value: 3.8%); format: functional
[3] = Cell cycle arrest in human HCT116 cells assessed as sub-G1 phase accumulation at 3 uM after 48 hrs by Annexin V-FITC/propidium iodide staining based flow cytometry (reference value: 4.36%); format: functional; conditions: HCT-116
[4] = Cytotoxicity against human OVCAR3 cells after 72 hrs by CCK-8 assay; format: functional, cell-based; conditions: OVCAR-3, 72 h
Procedure, shortened: (§1)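 Cells kept in RPMI 1640 with 10% heat-inactivated fetal calf serum and 1% streptomycin/penicillin at 37 °C, 5% CO2. After compound exposure, CCK-8 was added and cells were incubated 4 h at 37 °C, then absorbance was read at 450 nm. Viability is relative to untreated cells (100%). IC50 comes from nonlinear regression, mean of three separate determinations. Single-concentration screen at 20 µM.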

HCT-116 [5] = experiment: Inhibition of TrxR in human HCT116 cells after 3 hrs by DTNB assay; format: cell-based
Procedure, shortened: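 HCT116 cells plated at 4 × 10⁵ cells/well in six-well plates and incubated with or without compound for 3 h. Total protein extracted and quantified. Cellular TrxR activity measured by a DTNB-based kit with absorbance read at 412 nm.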

[6] = Cell cycle arrest in human HCT116 cells assessed as sub-G1 phase accumulation at 0.5 uM after 48 hrs by Annexin V-FITC/propidium iodide staining based flow cytometry (reference value: 4.36%); format: functional; conditions: HCT-116
HCT-116 [7] = experiment: Induction of apoptosis in human HCT116 cells assessed as late apoptotic cells at 0.5 uM after 48 hrs by Annexin V-FITC/propidium iodide staining based flow cytometry (reference value: 6.7%); format: functional
[8] = Cell cycle arrest in human HCT116 cells assessed as S phase accumulation at 4 uM after 48 hrs by Annexin V-FITC/propidium iodide staining based flow cytometry (reference value: 28.43%); format: functional; conditions: HCT-116
HCT-116 [9] = experiment: Induction of apoptosis in human HCT116 cells assessed as live cells at 4 uM after 48 hrs by Annexin V-FITC/propidium iodide staining based flow cytometry (reference value: 88.7%); format: functional
HCT-116 [10] = experiment: Induction of apoptosis in human HCT116 cells assessed as activation of cleaved caspases 3 after 9 hrs by Western blot method; format: functional, cell-based
Procedure, shortened: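 HCT116 plated at 4×10^5 cells/well and incubated with or without compound for 9 h. Protein then extracted and run on 12% SDS-PAGE western blot probed with anti-cleaved caspase 3, anti-caspase 3, anti-Bax and anti-Bcl-2.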

[11] = Cytotoxicity against human SK-BR-3 cells after 72 hrs by CCK-8 assay; format: functional, cell-based; conditions: SK-BR-3, 72 h; procedure, shortened: as §1
[12] = Cytotoxicity against human HCT116 cells after 72 hrs by CCK-8 assay; format: functional, cell-based; conditions: HCT-116, 72 h; procedure, shortened: as §1
HCT-116 [13] = experiment: Induction of apoptosis in human HCT116 cells assessed as late apoptotic cells at 4 uM after 48 hrs by Annexin V-FITC/propidium iodide staining based flow cytometry (reference value: 6.7%); format: functional
HCT-116 [14] = experiment: Induction of apoptosis in human HCT116 cells assessed as necrotic cells at 0.1 uM after 48 hrs by Annexin V-FITC/propidium iodide staining based flow cytometry (reference value: 0.8%); format: functional
[15] = Cell cycle arrest in human HCT116 cells assessed as G2/M phase accumulation at 4 uM after 48 hrs by Annexin V-FITC/propidium iodide staining based flow cytometry (reference value: 25.3%); format: functional; conditions: HCT-116
HCT-116 [16] = experiment: Induction of apoptosis in human HCT116 cells assessed as necrotic cells at 0.5 uM after 48 hrs by Annexin V-FITC/propidium iodide staining based flow cytometry (reference value: 0.8%); format: functional
[17] = Cytotoxicity against human MDA-MB-231 cells assessed as growth inhibition at 20 uM after 72 hrs by CCK-8 assay; format: functional; conditions: MDA-MB-231, 72 h, read-out: GI; procedure, shortened: as §1
HCT-116 [18] = experiment: Induction of apoptosis in human HCT116 cells assessed as increase in intracellular reactive oxygen species at 2 to 3 hrs by DCFH-DA probe-based flow cytometry; format: functional, cell-based
[19] = Cytotoxicity against human OVCAR3 cells assessed as growth inhibition at 20 uM after 72 hrs by CCK-8 assay; format: functional; conditions: OVCAR-3, 72 h, read-out: GI; procedure, shortened: as §1
HCT-116 [20] = experiment: Induction of apoptosis in human HCT116 cells assessed as early apoptotic cells at 4 uM after 48 hrs by Annexin V-FITC/propidium iodide staining based flow cytometry (reference value: 3.8%); format: functional
Procedure, shortened: (§2)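 HCT116 seeded at 2×10^5 cells/well, cultured 6 h, then treated 48 h at 0.1, 0.5, 1, 4, 8 or 16 µM; DMSO (0.1%) served as vehicle. Cells washed twice in cold PBS, resuspended in binding buffer with FITC Annexin V and PI for 15 min at RT in the dark, diluted, and run on flow cytometry within 1 h.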

[21] = Cytotoxicity against human HepG2 cells after 72 hrs by CCK-8 assay; format: functional, cell-based; conditions: HepG2, 72 h; procedure, shortened: as §1
[22] = Cell cycle arrest in human HCT116 cells assessed as G2/M phase accumulation at 2 uM after 48 hrs by Annexin V-FITC/propidium iodide staining based flow cytometry (reference value: 25.3%); format: functional; conditions: HCT-116
[23] = Cell cycle arrest in human HCT116 cells assessed as S phase accumulation at 1 uM after 48 hrs by Annexin V-FITC/propidium iodide staining based flow cytometry (reference value: 28.43%); format: functional; conditions: HCT-116
[24] = Cytotoxicity against human Saos2 cells after 72 hrs by CCK-8 assay; format: functional, cell-based; conditions: SAOS-2, 72 h; procedure, shortened: as §1
HCT-116 [25] = experiment: Induction of apoptosis in human HCT116 cells assessed as early apoptotic cells at 1 uM after 48 hrs by Annexin V-FITC/propidium iodide staining based flow cytometry (reference value: 3.8%); format: functional; procedure, shortened: as §2
[26] = Cell cycle arrest in human HCT116 cells assessed as G1 phase accumulation at 2 uM after 48 hrs by Annexin V-FITC/propidium iodide staining based flow cytometry (reference value: 40.83%); format: functional; conditions: HCT-116
HCT-116 [27] = experiment: Induction of apoptosis in human HCT116 cells after 48 hrs by Annexin V-FITC/propidium iodide staining based flow cytometry; format: functional, cell-based; procedure, shortened: as §2
[28] = Cytotoxicity against human L02 cells assessed as growth inhibition at 20 uM after 72 hrs by CCK-8 assay; format: toxicity, cell-based; conditions: read-out: GI; procedure, shortened: as §1
HCT-116 [29] = experiment: Induction of apoptosis in human HCT116 cells assessed as necrotic cells at 1 uM after 48 hrs by Annexin V-FITC/propidium iodide staining based flow cytometry (reference value: 0.8%); format: functional
HCT-116 [30] = experiment: Induction of apoptosis in human HCT116 cells assessed as live cells at 0.1 uM after 48 hrs by Annexin V-FITC/propidium iodide staining based flow cytometry (reference value: 88.7%); format: functional
[31] = Cytotoxicity against human Saos2 cells assessed as growth inhibition at 20 uM after 72 hrs by CCK-8 assay; format: functional; conditions: SAOS-2, 72 h, read-out: GI; procedure, shortened: as §1
[32] = Cytotoxicity against human HL60 cells after 72 hrs by CCK-8 assay; format: functional, cell-based; conditions: HL-60, 72 h; procedure, shortened: as §1

For CC(C)(C)OC(=O)/C=C1/C(=O)Nc2ccccc21, the Activity [1] was 40.9%, the Activity (HCT-116 [2]) was 7.1% and the Activity [3] was 5.11%. For the same compound, the IC50 [4] was 6.55 µM, the inhibition (HCT-116 [5]) was “Dose-dependent effect” and the Activity [6] was 0.25%. It also gave an Activity (HCT-116 [7]) of 7.5%, an Activity [8] of 22.8% and an Activity (HCT-116 [9]) of 89.1%. For the same compound, the Activity (HCT-116 [10]) was “Active”, the IC50 [11] was 3.42 µM and the IC50 [12] was 2.64 µM. The Activity (HCT-116 [13]) was 6.6%, the Activity (HCT-116 [14]) was 0.6% and the Activity [15] was 11.7%. The Activity (HCT-116 [16]) was 0.6%, the inhibition of growth at 20 µM [17] was 87.6% and the Activity (HCT-116 [18]) was “Dose-dependent effect”. It also gave an inhibition of growth at 20 µM [19] of 59.6%, an Activity (HCT-116 [20]) of 3.6% and an IC50 [21] of 4.64 µM. For the same compound, the Activity [22] was 29.3%, the Activity [23] was 34.3% and the IC50 [24] was 6.11 µM. The Activity (HCT-116 [25]) was 2.6%, the Activity [26] was 40.9% and the Activity (HCT-116 [27]) was “Dose-dependent effect”. For the same compound, the inhibition at 72 h, 20 µM [28] was 64.1%, the Activity (HCT-116 [29]) was 1.3% and the Activity (HCT-116 [30]) was 90.8%. It also gave an inhibition of growth at 20 µM [31] of 83.3% and an IC50 [32] of 2.45 µM.
